{"source": "ChEMBL document CHEMBL1148254", "about": "“Lead discovery of quinoxalinediones as an inhibitor of dipeptidyl peptidase-IV (DPP-IV) by high-throughput screening” (Bioorg Med Chem Lett, 2004)"}
{"target": "Dipeptidyl peptidase 4 (Rattus norvegicus) (UniProt P14740)", "sequence (P14740 whole entry, looked up)": "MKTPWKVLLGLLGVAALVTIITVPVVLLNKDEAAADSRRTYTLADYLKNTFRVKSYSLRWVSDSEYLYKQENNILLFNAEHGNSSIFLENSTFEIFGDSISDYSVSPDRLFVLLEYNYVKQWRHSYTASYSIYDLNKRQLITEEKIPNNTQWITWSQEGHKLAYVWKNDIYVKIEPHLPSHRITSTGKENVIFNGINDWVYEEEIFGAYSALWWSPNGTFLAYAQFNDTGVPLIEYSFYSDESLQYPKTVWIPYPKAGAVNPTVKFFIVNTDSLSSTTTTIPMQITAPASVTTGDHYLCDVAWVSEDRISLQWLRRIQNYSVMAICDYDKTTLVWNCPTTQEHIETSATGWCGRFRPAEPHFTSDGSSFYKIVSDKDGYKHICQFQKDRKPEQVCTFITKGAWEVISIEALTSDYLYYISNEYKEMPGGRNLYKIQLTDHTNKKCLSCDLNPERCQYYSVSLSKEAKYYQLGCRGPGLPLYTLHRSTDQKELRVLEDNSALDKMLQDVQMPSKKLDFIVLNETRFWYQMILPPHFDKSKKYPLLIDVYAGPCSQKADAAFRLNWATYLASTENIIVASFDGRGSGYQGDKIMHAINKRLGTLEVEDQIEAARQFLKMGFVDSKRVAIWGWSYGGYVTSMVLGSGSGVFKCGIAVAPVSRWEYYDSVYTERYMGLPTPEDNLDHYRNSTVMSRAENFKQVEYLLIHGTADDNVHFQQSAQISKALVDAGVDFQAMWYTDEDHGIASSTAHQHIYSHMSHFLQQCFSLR", "experiment": "Inhibitory activity against Dipeptidylpeptidase IV in rat", "set-up": "concentration or dose not given beside the values", "conditions": "concentration not given here", "summary_of_the_method": "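Rat plasma was the enzyme source, incubated with Ala-Pro-AFC substrate (40) at room temperature, pH 7.8, for 1 h with or without test compound (20). Compounds were dissolved in DMSO, giving 5% DMSO in the assay mixture. Released AFC was read by fluorescence at 360 nm excitation and 485 nm emission, and a reference inhibitor was included.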", "units": {"inhibition": "%"}}
{"molecule": "O=c1[nH]c2cc(Cl)c(Cl)cc2n(NC(=S)Nc2ccccc2)c1=O", "inhibition": 50}
{"molecule": "O=C(Nn1c(=O)c(=O)[nH]c2cc([N+](=O)[O-])ccc21)NS(=O)(=O)c1ccc(Cl)cc1", "inhibition": 66.8}
{"molecule": "O=C(Nn1c(=O)c(=O)[nH]c2cc(Cl)ccc21)NS(=O)(=O)c1ccccc1", "inhibition": 17.3}
{"molecule": "Cc1ccccc1S(=O)(=O)NC(=O)Nn1c(=O)c(=O)[nH]c2cc([N+](=O)[O-])ccc21", "inhibition": 79.1}
{"molecule": "O=C(Nc1ccc(F)cc1F)Nn1c(=O)c(=O)[nH]c2cc([N+](=O)[O-])ccc21", "inhibition": 5.1}
{"molecule": "O=C(NC(=O)c1ccccc1)Nn1c(=O)c(=O)[nH]c2cc(Cl)ccc21", "inhibition": 14.8}
{"molecule": "Cc1ccccc1S(=O)(=O)NC(=O)Nn1c(=O)c(=O)[nH]c2ccccc21", "inhibition": 12.3}
{"molecule": "Cc1ccc(S(=O)(=O)NC(=O)Nn2c(=O)c(=O)[nH]c3cc(Cl)ccc32)cc1", "inhibition": 20.5}
{"molecule": "Cc1ccc(S(=O)(=O)NC(=O)Nn2c(=O)c(=O)[nH]c3cc(Cl)c(Cl)cc32)cc1", "inhibition": 21}
{"molecule": "O=C(Nn1c(=O)c(=O)[nH]c2cc([N+](=O)[O-])ccc21)NS(=O)(=O)c1ccccc1", "inhibition": 57.2}
{"molecule": "O=C(Nn1c(=O)c(=O)[nH]c2cc(Cl)c(Cl)cc21)NS(=O)(=O)c1ccccc1", "inhibition": 23.7}
{"molecule": "O=C(Nc1cccc(Cl)c1)Nn1c(=O)c(=O)[nH]c2cc([N+](=O)[O-])ccc21", "inhibition": 6.6}
{"molecule": "Cc1ccc(NC(=O)Nn2c(=O)c(=O)[nH]c3cc([N+](=O)[O-])ccc32)cc1", "inhibition": 1}
{"molecule": "Cc1ccc(S(=O)(=O)NC(=O)Nn2c(=O)c(=O)[nH]c3cc([N+](=O)[O-])ccc32)cc1", "inhibition": 48}
{"molecule": "Cc1ccccc1S(=O)(=O)NC(=O)Nn1c(=O)c(=O)[nH]c2cc(Cl)c(Cl)cc21", "inhibition": 10.4}
{"molecule": "Cc1ccccc1S(=O)(=O)NC(=O)Nn1c(=O)c(=O)[nH]c2cc(Cl)ccc21", "inhibition": 26.4}
{"molecule": "O=C(NC(=O)c1ccccc1)Nn1c(=O)c(=O)[nH]c2cc([N+](=O)[O-])ccc21", "inhibition": 72.2}
{"molecule": "O=C(Nn1c(=O)c(=O)[nH]c2ccccc21)NS(=O)(=O)c1ccccc1", "inhibition": 14.1}
{"molecule": "O=C(Nc1ccccc1)Nn1c(=O)c(=O)[nH]c2cc([N+](=O)[O-])ccc21", "inhibition": 3.6}
{"molecule": "O=C(NC(=O)c1ccccc1)Nn1c(=O)c(=O)[nH]c2ccccc21", "inhibition": 13}
{"molecule": "Cc1ccc(S(=O)(=O)NC(=O)Nn2c(=O)c(=O)[nH]c3ccccc32)cc1", "inhibition": 12.3}
{"molecule": "O=c1[nH]c2ccccc2n(NC(=S)NCc2ccccc2)c1=O", "inhibition": 41.5}
{"molecule": "O=C(NC(=S)Nn1c(=O)c(=O)[nH]c2cc(Cl)c(Cl)cc21)c1ccccc1", "inhibition": 20.5}
{"molecule": "O=c1[nH]c2ccccc2n(NC(=S)Nc2cccc(Cl)c2)c1=O", "inhibition": 32.1}
{"molecule": "O=c1[nH]c2ccccc2n(NC(=S)Nc2ccccc2)c1=O", "inhibition": 26.5}
{"molecule": "CC/N=C(\\S)Nn1c(=O)c(=O)[nH]c2ccccc21", "inhibition": 40.1}
